Most compounds without a hit are left out; they make up all but 4.2% or so of the library.
GalR3 antag = GalR3 antagonists in HEK293 cells, primary screen, cell-based, fluorescence readout. Galanin receptor type 3 (Homo sapiens), O60755. hit rate 0.44% among 360,000. AID 651719, 2012. HEK293 GalR3-CNG cAMP membrane potential fluorescence; galR3 body fused to GalR1 C-terminus. inhibition, % at 3 µM;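 active means inhibition above the screen-wide average plus 3 SD, cut at about 13% in these data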;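 further: forskolin and galanin both at EC90 stimulate the cells; cAMP rise reported by CNG channel membrane potential dye signal; 0% = forskolin plus galanin with DMSO and 100% = forskolin alone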
Target sequence (O60755 1-299 limits assumed): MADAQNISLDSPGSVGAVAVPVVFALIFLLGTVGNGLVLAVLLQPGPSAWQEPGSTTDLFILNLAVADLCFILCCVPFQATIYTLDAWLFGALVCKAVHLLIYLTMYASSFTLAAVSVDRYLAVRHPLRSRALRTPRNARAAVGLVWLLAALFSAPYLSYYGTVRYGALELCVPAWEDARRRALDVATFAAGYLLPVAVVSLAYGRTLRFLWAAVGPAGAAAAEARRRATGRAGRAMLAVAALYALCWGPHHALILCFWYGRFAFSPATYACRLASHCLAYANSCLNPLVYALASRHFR
TAAR1 ag = human TAAR1 agonists, primary screen, Fluo-8 calcium fluorescence, CHO RD-HGA16 cells; vehicle wells 0%, saturating PEA agonist 100%; AID 624467, 2012; activation, % at 3 µM; Trace amine-associated receptor 1 (Homo sapiens), Q96RJ0; hit rate 0.99% among 360,000;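 active means activation above the mean activation of all test compounds in the run plus 3 SD, cut at about 38% in these data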
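System: CHO-derived RD-HGA16 cells with stable Gα16 and human TAAR1 / Times: 17-24 h plating, Fluo-8 75 min 37 °C, 30 min RT / Technique: calcium-sensitive Fluo-8 signal, excitation 470-495, emission 515-575 nm / Measure: % activation relative to PEA EC100 response / Benchmarks: DMSO and PEA EC100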
OX1R antag-1 = OX1R (HCRTR1) antagonists, primary screen, fluorescence, CHO/OX1R cells, Fluo-8 calcium, orexin A; Fluo-8 calcium fluorescence; inhibition, % at 5 µM; hit rate 0.43% among 330,000; AID 434989, 2010;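 active means inhibition above its plate's threshold, mean inhibition of all tested compounds on the plate plus 3 SD, cut at about 37% in these data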;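 further: 0% = orexin A challenge wells and 100% = SB-334867-A antagonist wells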
Target sequence (O43613 whole entry, looked up): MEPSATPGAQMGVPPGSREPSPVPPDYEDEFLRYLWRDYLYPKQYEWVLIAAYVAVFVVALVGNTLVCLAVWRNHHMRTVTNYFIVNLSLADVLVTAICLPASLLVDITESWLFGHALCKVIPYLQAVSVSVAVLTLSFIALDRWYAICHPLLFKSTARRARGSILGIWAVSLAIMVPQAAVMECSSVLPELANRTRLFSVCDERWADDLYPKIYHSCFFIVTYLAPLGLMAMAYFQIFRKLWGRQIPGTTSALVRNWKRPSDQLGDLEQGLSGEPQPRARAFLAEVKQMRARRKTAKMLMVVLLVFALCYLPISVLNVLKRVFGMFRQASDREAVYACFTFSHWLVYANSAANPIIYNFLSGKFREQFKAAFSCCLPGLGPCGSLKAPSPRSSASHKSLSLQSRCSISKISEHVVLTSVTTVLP
TAAR1 antagonist = human TAAR1 antagonists, primary screen, Fluo-8 calcium fluorescence, CHO RD-HGA16 cells | antagonist | inhibition, % at 3 µM | Trace amine-associated receptor 1 (Homo sapiens), Q96RJ0 | hit rate 1.5% among 360,000 | AID 624466, 2012;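 active means inhibition above a per-plate cutoff, the mean inhibition of test compounds on that plate plus 3 SD, cut at about 49% in these data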;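 further: 0% = DMSO plus EC80 beta-PEA response and 100% = DMSO alone without agonist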
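Assay system: CHO-derived RD-HGA16 cells stably expressing human TAAR1 plus Gα16. Timing: 140 s kinetic read after compound, 140 s after agonist. Technique: kinetic Fluo-8 calcium fluorescence measurement. Measure: % inhibition of agonist calcium response.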
CHO parental Ca = ATP-evoked calcium signal inhibitors, parental CHO, primary screen, counter-screen for OX1R antagonist project, cell-based, fluorescence, Fluo-8 calcium dye; parental CHO-K1, ATP-induced calcium, Fluo-8 fluorescence; inhibition, % at 5.6 µM; hit rate 0.63% among 330,000;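 active means inhibition above that plate's mean sample inhibition plus 3 SD, cut at about 26% in these data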;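 further: 0% = ATP-challenged DMSO wells and 100% = DMSO wells without ATP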
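Test system: parental CHO cells; detection: calcium-sensitive Fluo-8 fluorescence; evaluation: percent inhibition of calcium signal; also added: ATP as calcium-mobilizing challenge; repeats: one well per compound; control set: ATP-challenged DMSO wells low, unchallenged DMSO wells high; compound: single nominal dose of 5.6 µM per compound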
OX1R antag-2 = antagonists of human orexin 1 receptor (OX1R); Orexin/Hypocretin receptor type 1 (Homo sapiens), O43613; OX1R-expressing cells, FRET antagonist read-out; inhibition, % at 6.6 µM; hit rate 1.8% among 330,000; in the data active means inhibition mostly above about 38%, no sharp cut-off; inactive means mostly below about 40%;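 further: 0% = agonist challenge alone and 100% = reference antagonist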
Numbers without * were called inactive; . = no result given.

SMILES | GalR3 antag | TAAR1 ag | OX1R antag-1 | TAAR1 antagonist | CHO parental Ca | OX1R antag-2
Cc1nn(C)c(C)c1CN(C)S(=O)(=O)c1ccc(F)cc1 | -5 | 5 | -12 | 4 | -1 | 15
COc1cccc(Nc2nc(CN)cs2)n1 | -1 | 28 | . | -12 | . | .
COC(=O)c1ccc(/C=N/Nc2nc3ccccc3[nH]2)cc1 | -1 | 10 | -29 | 12 | -24 | 18
C/C(CC(=O)Nc1ccc([N+](=O)[O-])cc1)=N\NC(=O)c1ccccc1[N+](=O)[O-] | 1 | 1 | 32 | -24 | 32* | 2
O=C(COC(=O)c1cc(-c2cccs2)nn1-c1ccccc1)Nc1ccc(F)c([N+](=O)[O-])c1 | -3 | 7 | -19 | 49* | -4 | 25
Cc1ccc(C(=O)Sc2cccccc2=O)cc1 | -10 | 12 | 53* | 45 | 54* | 8
CCC1Sc2ccc(S(=O)(=O)CCC(=O)Nc3cc(C)ccn3)cc2NC1=O (stereo unspecified) | -10 | 4 | -28 | -3 | -14 | 7
COc1ccc(Br)cc1S(=O)(=O)NCCN1CCOCC1 | 5 | 1 | 6 | -9 | 5 | 7
CCN(CC)S(=O)(=O)c1cccc(NC(=O)CCSc2ccc(Cl)cc2)c1 | -2 | 4 | 10 | 24 | 48* | 6
Cc1cccc(C(=O)N(CC(=O)Nc2sc(C)c(C)c2C(N)=O)C2CCCC2)c1 | -10 | 16 | -29 | 36 | -36 | 27
O=C(O)CCN1CC2([N+](=O)[O-])CC=C(OCCO)C([N+](=O)[O-])(C1)C2 (stereo unspecified) | 0 | 7 | -10 | -4 | -11 | 12
Cc1c(O)ccc(C(=O)COc2ccccc2F)c1O | -1 | 22 | 7 | 32 | 5 | 37*
COc1ccc(-c2cncc3nccn23)cc1OC | -2 | 0 | . | 11 | . | .
Cc1ccccc1NC(=O)c1ccc2c(c1)C(=O)N(CCC(C)C)C2=O | 1 | 9 | -18 | -19 | -11 | -4
CCOC(=O)c1[nH]nc(C(=O)c2ccc(Br)cc2)c1O | -2 | 3 | -5 | -2 | -2 | 8
CCOc1ccc(Nc2cc3n(c(=O)n2)CCc2cc(OC)c(OC)cc2-3)cc1 | 1 | 1 | -36 | -14 | -12 | 17
CC1(Cc2c(Cl)cccc2Cl)C(=O)Nc2cc(-c3ccccc3Cl)ccc21 (stereo unspecified) | -6 | 0 | . | -1 | . | .
Cc1cc(C2(c3ccc(O)c(C)c3)C(=O)Nc3ccccc32)ccc1O | 1 | 23 | 18 | 25 | 43* | 13
COC(=O)CSc1cc([N+](=O)[O-])ccc1NC(=O)OC | -3 | 0 | -3 | 4 | -22 | 25
O=C(COc1ccccc1)Nc1ccncc1 | -1 | 1 | -11 | 21 | 16 | 6
O=c1c2ccccc2c(C=Nc2cccc(S(=O)(=O)NCc3ccco3)c2)c(O)n1-c1ccc(Cl)cn1 | -2 | 2 | 4 | 12 | -7 | 66*
O=C(Nc1cccnc1)C1CCCN(S(=O)(=O)c2cccc3nsnc23)C1 (stereo unspecified) | -2 | 5 | -19 | 12 | 15 | 58*
Clc1ccc(OCCOCCNCc2ccccc2)cc1Cl | 1 | 23 | -16 | 26 | 3 | -3
CCC(=O)N(Cc1ccc(C)cc1)Cc1cc2cc3c(cc2[nH]c1=O)OCO3 | -3 | 7 | 4 | 15 | -18 | 8
COc1ccc2nc3ccccc3nc2c1N | -3 | 0 | -17 | -12 | -20 | 55*
SMILES | GalR3 antag | TAAR1 ag | OX1R antag-1 | TAAR1 antagonist | CHO parental Ca | OX1R antag-2
O=C(O)c1ccc(-n2c(/C=C/c3ccccc3)nc3ccccc3c2=O)cc1 | -6 | 5 | 3 | 35 | 8 | 37*
Cc1nnc(SCc2nnc(-c3cccs3)o2)n1Cc1ccccc1 | -4 | 0 | 9 | 0 | 6 | 23
O=C1Nc2ccc(Cl)cc2C(C#CC2CC2)(C(F)(F)F)O1 (stereo unspecified) | -4 | 7 | -3 | 25 | 28 | 14
O=C(NCc1ccccc1)c1cccc(COc2ccccc2Cl)c1 | -6 | 12 | 21 | 45 | 57* | 41
CCOC(=O)C1CCN(c2ncnc3c2oc2ccccc23)CC1 | 3 | 9 | 19 | 4 | -9 | 62*
CCOC(=O)c1ccc(NC(=O)CCc2nc(-c3ccc(Cl)cc3)no2)cc1 | -3 | 16 | 45* | 26 | 47* | 18
CN(C)c1ccc(/C=C/c2nc3ccccc3c(=O)n2CCO)cc1 | -5 | 19 | 3 | 28 | 7 | 52*
COc1ccc(-n2c(SCC(=O)Nc3ccccc3)nnc2-c2ccc(NS(=O)(=O)c3ccc(C)cc3)cc2)cc1 | -4 | 9 | -15 | 53* | -13 | 18
CCOc1nc(-c2ccc(OC)cc2)ccc1-c1noc(-c2ccncc2)n1 | -7 | 1 | . | 11 | . | .
CN(C)S(=O)(=O)c1cccc(N=c2scc(-c3ccc4c(c3)NC(=O)CO4)n2CC2CCCO2)c1 (stereo unspecified) | -3 | 27 | -1 | 53* | 10 | 16
Cc1ccc(OCc2cc(C(=O)N3CCC(Oc4cccnc4)CC3)no2)cc1C | 0 | 3 | 24 | 19 | 12 | 28
COC(OC)c1ccnc(-c2ccc(OC(=O)c3ccccc3)cc2)n1 | -8 | 3 | -9 | 18 | -14 | 12
CCc1nnc(N2C(=O)c3cccc4cccc(c34)C2=O)s1 | -2 | 4 | -16 | 3 | -18 | 71*
O=C(OCCOc1ccc(F)cc1)c1ccc(S(=O)(=O)N2CCCC2)cc1 | 0 | 4 | -2 | 30 | -5 | 11
CN1C(=O)N(C)C2(C)CC1(C)N(C)C(=O)N2C | 2 | 11 | -14 | -8 | 3 | 4
Cc1ccc(Sc2ncccc2[N+](=O)[O-])cc1 | 1 | -4 | -8 | -11 | -11 | 1
O=[N+]([O-])c1ccc(Nc2ccc(F)cc2)nc1 | -1 | 0 | -2 | -11 | 1 | 26
Cc1cccn2c(=O)c3cc(C(=O)NCc4ccco4)c(=N)n(CCOCCO)c3nc12 | . | . | -3 | . | 6 | 44*
Cc1ccc(S(=O)(=O)C[C@@H]2OC[C@H](C)N2S(=O)(=O)c2ccc(C)cc2)cc1 | -8 | 2 | . | -11 | . | .
COc1ccc(-c2csc(Nc3ccc(S(N)(=O)=O)cc3)n2)cc1OC | -4 | 0 | -9 | 26 | -5 | 12

High-throughput results from PubChem.
